≈ marks a conversion by molar mass, not a printed value.
Tests used:
[1] = Solubility of the compound by spectrofluorimetric detection-based shake-flask method; assay type: physicochemical
[2] = system: Mus musculus; experiment: Toxicity in mouse assessed as effect on survival at 160 mg/kg, po administered for 3 days measured after 30 days; assay type: organism-based; details: in vivo, 720 h
Summary of the method: (§1)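 Groups of five healthy mice were dosed per os for three consecutive days, suspended in 0.5% hydroxyethylcellulose–0.1% Tween 80. Behaviour and appearance were monitored twice daily for 30 days, with survival assessed at 30 days. Non-toxic was defined as all 5 surviving with normal appearance and behaviour.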

[3] = system: Liver; experiment: Intrinsic clearance in mouse liver microsomes after 1 hr; assay type: ADME, microsome
Summary of the method: (§2)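 Substrate-depletion assay: compound incubated with human or mouse liver microsomes for 1 h at 37°C. Half-life and intrinsic clearance derived from compound loss.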

[4] = system: Mus musculus; experiment: Toxicity in mouse assessed as effect on behavior at 400 to 600 mg/kg, po administered as single dose measured 2 times a day for 30 days; assay type: organism-based; details: in vivo, 720 h
Summary of the method: (§3)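 Two groups of 5 healthy mice each received one oral dose, 400 or 600 mg/kg. Survival, appearance and behaviour were followed for 30 days. Non-toxic was defined as all 5 surviving with normal appearance and behaviour.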

[5] = system: Mus musculus; experiment: Cmax in mouse at 400 mg/kg, po by UPLC-MS/MS method; assay type: ADME, organism-based; design: dose 400 mg/kg, route oral; details: in vivo
Summary of the method: (§4)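 Single oral dose (400 mg/kg, 7 mice; 600 mg/kg, 6 mice), dissolved in DMSO and suspended in 0.5% hydroxyethylcellulose–0.1% Tween 80. Blood taken by cardiac puncture under chloroform, one mouse per time point, 15–120 min. Serum proteins precipitated with 2 volumes acetonitrile; analysed by UPLC-MS/MS against blank human serum calibration. Half-life read from the concentration–time curve.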

[6] = system: Plasma; experiment: Protein binding in human plasma after 4 hrs by equilibrium dialysis method; assay type: ADME, cell-free
Summary of the method: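 Equilibrium dialysis against buffer, 4 h at 37°C with shaking. After incubation both chambers were matrix-matched and protein-precipitated with cold acetonitrile/water/formic acid containing internal standard. Supernatants were analysed by LC-MS/MS. % free = buffer-chamber / plasma-chamber concentration × 100.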

[7] = target: Cytochrome P450 3A4 (Homo sapiens, UniProt P08684); experiment: Inhibition of CYP3A4 (unknown origin) using BFC as substrate; assay type: ADME
Summary of the method: (§5)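 Active CYP450 enzyme incubated at 37°C for a set time with a fluorogenic probe substrate (BQ, DBF or BFC for CYP3A4; CEC for CYP2C19; AMMC for CYP2D6). IC50 derived from net fluorescent signal.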

[8] = Drug uptake in mouse serum at 600 mg/kg, po measured at 45 mins by UPLC-MS/MS method; assay type: ADME, organism-based; details: read-out: Drug uptake; summary of the method: as §4
[9] = Drug uptake in mouse serum at 600 mg/kg, po measured at 30 mins by UPLC-MS/MS method; assay type: ADME, organism-based; details: read-out: Drug uptake; summary of the method: as §4
[10] = Protein binding in mouse plasma at 600 mg/kg, po by ultra-centrifugation method; assay type: ADME, organism-based; details: read-out: PPB
[11] = target: T1, Botulinum neurotoxin type A (Clostridium botulinum, UniProt P0DPI0)
[12] = Drug uptake in mouse serum at 400 mg/kg, po measured at 22 mins by UPLC-MS/MS method; assay type: ADME, organism-based; details: read-out: Drug uptake; summary of the method: as §4
[13] = target: Botulinum neurotoxin type A (Clostridium botulinum) (UniProt P0DPI0); experiment: Inhibition of Clostridium botulinum BoNT/A light chain at 20 uM using P39 as substrate preincubated for 10 mins followed by substrate addition measured after 10 mins by HPLC method relative to control
Summary of the method: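 Purified BoNT/A light chain (20 nM) with 0.2 mg/mL BSA in 50 mM HEPES pH 7.4, preincubated with compound for 10 min at room temperature. Cleavage fragments were separated by reversed-phase HPLC (214/280 nm). Percent inhibition was taken from fragment peak areas with vs without compound. Mean of three experiments.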

[14] = Drug uptake in mouse serum at 400 mg/kg, po measured at 30 mins by UPLC-MS/MS method; assay type: ADME, organism-based; details: read-out: Drug uptake; summary of the method: as §4
[15] = system: Liver; experiment: Half life in human liver microsomes; assay type: ADME, microsome; summary of the method: as §2
[16] = system: Mus musculus; experiment: Toxicity in mouse assessed as effect on behavior at 160 mg/kg, po administered for 3 days measured 2 times a day for 30 days; assay type: organism-based; details: in vivo, 720 h; summary of the method: as §1
[17] = target: Botulinum neurotoxin type A (Clostridium botulinum) (UniProt P0DPI0); experiment: Inhibition of Clostridium botulinum BoNT/A holotoxin-mediated SNAP-25 cleavage in mouse HBG3 cell-derived motor neurons assessed as full length of SNAP-25 at 20 uM preincubated for 30 mins followed by intoxication measured after 4 hrs by Western blot method relative to control; design: scale not given: the % may be the effect or the level left
[18] = Protein binding in mouse plasma at 400 mg/kg, po by ultra-centrifugation method; assay type: ADME, organism-based; details: read-out: PPB
[19] = system: Serum; experiment: Drug uptake in mouse serum at 400 mg/kg, po measured at 90 mins by UPLC-MS/MS method; assay type: ADME, organism-based; details: in vivo, 1.5 h, BLD = below limit of detection; summary of the method: as §4
[20] = target: Botulinum neurotoxin type A (Clostridium botulinum) (UniProt P0DPI0); experiment: (§6) Inhibition of Clostridium botulinum BoNT/A light chain using P39 as substrate preincubated for 10 mins followed by substrate addition measured after 10 mins by HPLC method
[21] = target: T1, Botulinum neurotoxin type A; experiment: as §6
[22] = Drug uptake in mouse serum at 600 mg/kg, po measured at 90 mins by UPLC-MS/MS method; assay type: ADME, organism-based; details: read-out: Drug uptake; summary of the method: as §4
[23] = target: Cytochrome P450 2C19 (Homo sapiens, UniProt P33261); experiment: Inhibition of CYP2C19 (unknown origin) using CEC as substrate; assay type: ADME; summary of the method: as §5
[24] = Drug uptake in mouse serum at 600 mg/kg, po measured at 15 mins by UPLC-MS/MS method; assay type: ADME, organism-based; details: read-out: Drug uptake; summary of the method: as §4
[25] = system: Mus musculus; experiment: Tmax in mouse at 600 mg/kg, po by UPLC-MS/MS method; assay type: ADME, organism-based; details: in vivo
Summary of the method: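 Single oral dose in DMSO suspended in 0.5% hydroxyethylcellulose–0.1% Tween 80, given to 7 (400 mg/kg) or 6 (600 mg/kg) mice. Serum came from cardiac puncture under chloroform, one mouse per time point, 15–120 min. Acetonitrile-precipitated serum was analysed by UPLC-MS/MS against calibration in blank human serum.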

[26] = system: Mus musculus; experiment: AUC (0 to 120 mins) in mouse at 600 mg/kg, po by UPLC-MS/MS method; assay type: ADME, organism-based; design: dose 600 mg/kg, time < 2 hr, route oral; details: in vivo, 2 h
[27] = target: Cytochrome P450 2D6 (Homo sapiens, UniProt P10635); experiment: Inhibition of CYP2D6 (unknown origin) using AMMC as substrate; assay type: ADME; summary of the method: as §5
[28] = system: Plasma; experiment: Metabolic stability in human plasma assessed as compound remaining after 1 hr; assay type: ADME, cell-free
Summary of the method: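 Compound incubated in human plasma for 1 h at 37°C; percent remaining determined.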

[29] = target: Botulinum neurotoxin type A (Clostridium botulinum) (UniProt P0DPI0); experiment: Inhibition of Clostridium botulinum BoNT/A holotoxin-mediated SNAP-25 cleavage in mouse HBG3 cell-derived motor neurons assessed as full length of SNAP-25 at 20 uM treated at 30 mins post intoxication by Western blot method relative to control; design: scale not given: the % may be the effect or the level left
[30] = Solubility of the compound at pH 7.4 by light scattering-based laser nephelometric method; assay type: physicochemical; details: buffer
Summary of the method: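 Solubility measured by laser nephelometry (light scattering), pH 7.4, n=3.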

[31] = system: Mus musculus; experiment: Toxicity in mouse assessed as effect on survival at 400 to 600 mg/kg, po administered as single dose measured after 30 days; assay type: organism-based; details: in vivo, 720 h; summary of the method: as §3
[32] = system: Serum; experiment: Drug uptake in mouse serum at 400 mg/kg, po measured at 120 mins by UPLC-MS/MS method; assay type: ADME, organism-based; details: in vivo, 2 h, BLD = below limit of detection; summary of the method: as §4

Sequence of Cytochrome P450 3A4 (P08684 whole entry): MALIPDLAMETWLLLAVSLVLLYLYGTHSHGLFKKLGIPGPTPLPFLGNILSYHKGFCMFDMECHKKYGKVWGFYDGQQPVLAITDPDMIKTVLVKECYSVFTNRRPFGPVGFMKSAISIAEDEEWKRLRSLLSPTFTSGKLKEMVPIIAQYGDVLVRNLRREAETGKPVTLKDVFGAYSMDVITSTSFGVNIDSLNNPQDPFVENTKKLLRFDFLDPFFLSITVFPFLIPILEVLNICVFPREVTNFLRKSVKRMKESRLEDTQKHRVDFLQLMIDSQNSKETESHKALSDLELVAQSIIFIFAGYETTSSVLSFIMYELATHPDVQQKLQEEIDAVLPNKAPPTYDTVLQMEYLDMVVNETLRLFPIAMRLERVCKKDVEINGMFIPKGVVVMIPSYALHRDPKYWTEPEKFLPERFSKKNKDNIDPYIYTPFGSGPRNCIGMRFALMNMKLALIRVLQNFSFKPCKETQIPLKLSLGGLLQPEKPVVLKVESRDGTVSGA
Sequence of Cytochrome P450 2C19 (P33261 whole entry): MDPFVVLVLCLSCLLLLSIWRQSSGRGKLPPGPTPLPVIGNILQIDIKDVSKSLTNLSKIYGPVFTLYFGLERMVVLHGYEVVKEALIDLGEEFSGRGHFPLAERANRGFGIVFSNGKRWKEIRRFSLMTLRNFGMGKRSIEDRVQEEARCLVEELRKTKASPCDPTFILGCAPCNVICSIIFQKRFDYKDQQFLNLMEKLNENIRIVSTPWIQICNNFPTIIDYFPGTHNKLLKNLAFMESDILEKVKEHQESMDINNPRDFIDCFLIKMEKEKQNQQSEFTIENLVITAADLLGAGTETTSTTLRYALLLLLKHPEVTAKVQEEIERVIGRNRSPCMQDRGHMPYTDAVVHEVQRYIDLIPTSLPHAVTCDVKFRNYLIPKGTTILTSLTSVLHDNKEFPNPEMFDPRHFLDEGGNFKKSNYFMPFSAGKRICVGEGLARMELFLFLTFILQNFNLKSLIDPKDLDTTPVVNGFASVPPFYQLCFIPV
Sequence of Cytochrome P450 2D6 (P10635 whole entry): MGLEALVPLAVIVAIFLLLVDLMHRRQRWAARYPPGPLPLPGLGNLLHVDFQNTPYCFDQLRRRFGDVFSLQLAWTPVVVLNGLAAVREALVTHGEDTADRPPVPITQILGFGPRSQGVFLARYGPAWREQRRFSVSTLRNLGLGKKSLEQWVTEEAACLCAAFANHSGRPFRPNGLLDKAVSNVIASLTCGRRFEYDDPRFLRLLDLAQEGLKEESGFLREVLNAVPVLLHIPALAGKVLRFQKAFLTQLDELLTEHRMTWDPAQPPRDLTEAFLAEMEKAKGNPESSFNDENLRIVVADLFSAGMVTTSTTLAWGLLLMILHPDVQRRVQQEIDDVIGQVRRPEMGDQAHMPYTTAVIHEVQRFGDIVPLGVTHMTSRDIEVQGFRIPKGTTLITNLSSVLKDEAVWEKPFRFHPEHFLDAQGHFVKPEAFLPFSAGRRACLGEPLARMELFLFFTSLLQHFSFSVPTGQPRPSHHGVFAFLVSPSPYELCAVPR

CC(=O)O[C@H]1C[C@H]2[C@@H]([C@H](OC(C)=O)C[C@@H]3C[C@H](N)CC[C@@]32C)[C@@H]2CC[C@H]([C@H](C)CCCNCCCCNc3ccnc4cc(Cl)ccc34)[C@@]12C
solubility thermodynamic [1]: 640 µg/mL (≈ 902 µM) | Activity [2]: Non-Toxic | CLH [3]: < 23 µL/min/mg | Activity [4]: Non-Toxic | Cmax [5]: 7.8 µM | PPB [6]: > 99% | IC50 [7]: 1.4 µM | concentration at 0.75 h [8]: 3.1 µM | concentration at 0.5 h [9]: 5.9 µM | fraction unbound [10]: < 0.01 | IC50 [11]: 8 µM | concentration at 22 min [12]: 7.8 µM | inhibition [13]: 66% | concentration at 0.5 h [14]: 4 µM | t1/2 [15]: > 60 min | Activity [16]: Non-Toxic | Activity [17]: 88% | fraction unbound [18]: < 0.01 | Drug uptake [19]: Bld | inhibition [20]: Dose-dependent effect | IC50 [21]: 4.5 µM | concentration at 1.5 h [22]: 4 µM | IC50 [23]: 5 µM | concentration at 0.25 h [24]: 11.9 µM | Tmax [25]: 15 min | AUC [26]: 526 µM·min | IC50 [27]: > 10 µM | Stability [28]: > 85% | Activity [29]: 64% | solubility kinetic [30]: > 50 µg/mL | Activity [31]: Non-Toxic | Drug uptake [32]: Bld
